We go through 18 compounds from PubChem BioAssay.

The structures appear in SMILES notation. Where “and” joins values, the source holds several entries; their conditions need not be identical. Equal values may be shown once. Calls of active or inactive are those of the source. Unless noted, no stated cut-off is given here; in the data, active means inhibition above about 30%; inactive means the rest.

Experiment [1] is described as follows: reduced viability of SK-BR-3 breast cancer cells – cell-based, 24 h, human, pilot screen (AID 572;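 active means viability at or below 10% of carrier control in both of two separate runs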;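 further: compound exposure lasted between 18 and 24 h rather than exactly 24 h; 100% = carrier-treated control wells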). Particulars: SK-BR-3 viability, CellTiter-Glo luminescence, at 10 µM, stronger effect = lower value. Background: ATP-based viability assays read luminescence as a measure of living cells.
A short description of experiment [2]: HUVEC growth inhibition – cell-based, human, primary screen (AID 575;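 active means viability at or below 30% in both replicate assays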;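 further: 100% = median of untreated cell wells with 0.1% DMSO on each plate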). Particulars: HUVEC proliferation, CellTiter-Glo luminescence, 72 h; at 10 µM; stronger effect = lower value. Summed up: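 Test system: primary human umbilical vein endothelial cells. Quantity: 1250 cells/well. Compound: single 10 µM dose, 0.1% DMSO, from 5x medium stock. Timing: 72 h treatment at 37 °C. Detection: ATP-based CellTiter-Glo luminescent read. Benchmarks: vehicle and MePR control wells. Format: 384-well plates coated with collagen.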

Experiment [3] is described as follows: H69AR cell proliferation blockers – human, duplicate replicates, primary screen (AID 580;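 active means viability at or under a set limit in both replicates, limit being median viability minus 3 SD, cut at about 48% in these data, passing the limit was not always enough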;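 further: 100% = mean luminescence of untreated wells and 0% = no signal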). Particulars: H69AR lung tumor cells viability, ATP luminescence, 72 h; at 10 µM; stronger effect = lower value.
A short description of experiment [4]: MRP1 drug-resistance reversers in H69AR cells – cell-based, doxorubicin co-treatment, pilot screen (AID 601;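 active means viability loss from added drug above about 55%, and viability with drug at most 40%, in both replicates, limit read from the data, passing the limit was not always enough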). Particulars: CellTiter-Glo, 72 h, at 10 µM; for differential viability (reversal): stronger effect = higher value.
Experiment [5] in a line: yeast transport mutant growth inhibition pilot in 384-well plates, post-Golgi transport modulator project (AID 636; in the data active means inhibition above about 31%). As to conditions: absorbance 615 nm, about 18 h, stronger effect = higher value.
The nature of experiment [6]: growth suppression of yeast trafficking mutant, preliminary HTS, modulators of trafficking downstream of Golgi apparatus project, 1536-format plate, OD 615 nm (AID 637). As to conditions: yeast transport mutant growth, absorbance 615 nm, 18 h; stronger effect = higher value.
[7] abbreviates: H69AR cells + 2 uM doxorubicin, measured here: viability with 2 uM doxorubicin, stronger effect = lower value.
Setting [8] is: H69AR cells, compound alone cytotoxicity.

Take `CCOC(=O)Cc1csc(NC(=O)c2cccc(OC)c2)n1`: the viability in experiment [1] is 75% (inactive); in experiment [2] it was 104% (inactive); in experiment [3], 103% (inactive); in experiment [4] (setting [7]) it was 102%; in experiment [4] (setting [8]), 103%. The differential viability (reversal) in experiment [4] (H69AR cells + 2 uM doxorubicin) is 0.32% (inactive). In addition, the values for the inhibition in experiment [5] and in experiment [6] were -5.75% (inactive) and -5.64% (inactive), respectively.

Take `CC1CC(C)CN(c2nc3c(c(=O)[nH]c(=O)n3C)n2CCCSc2nc3ccccc3s2)C1` (centres undefined): the viability was 59% (inactive) in experiment [1]; 115% (inactive) in experiment [2]; 100% (inactive) in experiment [3]; 106% in experiment [4] (setting [7]); 100% in experiment [4] (setting [8]). Also, the differential viability (reversal) in experiment [4] (H69AR cells + 2 uM doxorubicin) is -5.73% (inactive). Also, the values for the inhibition in experiment [5] and in experiment [6] were -0.14% (inactive) and 4.36% (inactive), respectively.

Take `Cn1c2c(c(=O)n(C)c1=O)C(NC(=O)C(C)(C)C)(C(F)(F)F)C(=O)N2` (centres undefined): the viability was 105% (inactive) in experiment [1]; 98.7% (inactive) in experiment [2]; 90.3% (inactive) in experiment [3]; 81.3% in experiment [4] (setting [7]); 90.3% in experiment [4] (setting [8]). In experiment [4] (H69AR cells + 2 uM doxorubicin), the differential viability (reversal) is 9.01% (inactive). In addition, the inhibition was -6.62% (inactive) in experiment [5] and -1.82% (inactive) in experiment [6].

Consider `CCOC(=O)c1cc(-c2ccccc2)sc1N`, for which the viability was 129% (inactive) in experiment [1]; 71.1% (inactive) in experiment [2]; 81.3% (inactive) in experiment [3]; 77.8% in experiment [4] (setting [7]); 81.3% in experiment [4] (setting [8]). Besides, the differential viability (reversal) in experiment [4] (H69AR cells + 2 uM doxorubicin) was 3.5% (inactive). In addition, the values for the inhibition in experiment [5] and in experiment [6] were -6% (inactive) and -2% (inactive), respectively.

`NCc1ccc(S(N)(=O)=O)cc1`: the viability in experiment [1] was 124% (inactive); in experiment [2], 84.8% (inactive); in experiment [3], 102% (inactive); in experiment [4] (setting [7]), 92.1%; in experiment [4] (setting [8]), 102%. In addition, the differential viability (reversal) in experiment [4] (H69AR cells + 2 uM doxorubicin) was 9.47% (inactive). Besides, the values for the inhibition in experiment [5] and in experiment [6] were -1.43% (inactive) and 6.33% (inactive), respectively.

Regarding `CN(C)CCN(Cc1ccccc1)c1ccccn1`, the viability was 100% (inactive) in experiment [1]; 89.1% (inactive) in experiment [2]; 101% (inactive) in experiment [3]; 92.7% in experiment [4] (setting [7]); 101% in experiment [4] (setting [8]). Moreover, the differential viability (reversal) in experiment [4] (H69AR cells + 2 uM doxorubicin) is 8.55% (inactive). For the same compound, the figures for the inhibition in experiment [5] and in experiment [6] were 3.38% (inactive) and -0.67% (inactive), respectively.

On to `CCC(C)(C)n1nnnc1C(c1cc2cc(C)ccc2[nH]c1=O)N1CCCC1` (centres undefined), for which the viability was 94% (inactive) in experiment [1]; 98.7% (inactive) in experiment [2]; 98.6% (inactive) in experiment [3]; 89% in experiment [4] (setting [7]); 98.6% in experiment [4] (setting [8]). For the same compound, the differential viability (reversal) in experiment [4] (H69AR cells + 2 uM doxorubicin) was 9.6% (inactive). In addition, the values for the inhibition in experiment [5] and in experiment [6] were -4.55% (inactive) and 4.26% (inactive), respectively.

Consider `CCN(CC)CC(=O)Nc1c(C)cccc1C`, for which the viability in experiment [1] is 101% (inactive) and 123% (inactive); in experiment [2] it was 97.3% (inactive) and 96.1% (inactive); in experiment [3], 107% (inactive) and 101% (inactive); in experiment [4] (setting [7]), 91.2% and 90%; in experiment [4] (setting [8]), 107% and 101%. Moreover, the differential viability (reversal) in experiment [4] (H69AR cells + 2 uM doxorubicin) is 15.8% (inactive) and 10.7% (inactive). Moreover, the inhibition in experiment [5] is -3.38% (inactive); in experiment [6], -3.67% (inactive) and 1.67% (inactive).

With `Cc1cc(C(=O)Nc2c(C)n(C)n(-c3ccccc3)c2=O)c(C)o1`, the viability in experiment [1] was 71% (inactive); in experiment [2], 105% (inactive); in experiment [3], 110% (inactive); in experiment [4] (setting [7]), 98.4%; in experiment [4] (setting [8]) it was 110%. In addition, in experiment [4] (H69AR cells + 2 uM doxorubicin), the differential viability (reversal) is 11.8% (inactive). Besides, the figures for the inhibition in experiment [5] and in experiment [6] were -8.08% (inactive) and 4.91% (inactive), respectively.

Turning to `Cc1occc1-c1nc(-c2ccncc2)no1`, the viability is 79% (inactive) in experiment [1]; 83.2% (inactive) in experiment [2]; 95.4% (inactive) in experiment [3]; 92.5% in experiment [4] (setting [7]); 95.4% in experiment [4] (setting [8]). Also, the differential viability (reversal) in experiment [4] (H69AR cells + 2 uM doxorubicin) is 2.9% (inactive). For the same compound, the inhibition in experiment [5] is 0.96% (inactive); in experiment [6] it was -8.87% (inactive).

In the case of `COc1ccc(NC(=O)Cn2nnc(-c3ccccc3F)n2)cc1Cl`, the viability in experiment [1] is 116% (inactive); in experiment [2], 104% (inactive); in experiment [3] it was 95.5% (inactive); in experiment [4] (setting [7]), 92.3%; in experiment [4] (setting [8]), 95.5%. Further, the differential viability (reversal) in experiment [4] (H69AR cells + 2 uM doxorubicin) is 3.27% (inactive). The values for the inhibition in experiment [5] and in experiment [6] were -8.22% (inactive) and 0.18% (inactive), respectively.

As for `COc1ccc(CCNC(=O)CCN2C(=O)C3CC=CCC3C2=O)cc1OC` (centres undefined), the viability in experiment [1] was 103% (inactive); in experiment [2] it was 91.9% (inactive); in experiment [3] it was 105% (inactive); in experiment [4] (setting [7]), 92.8%; in experiment [4] (setting [8]) it was 105%. Also, the differential viability (reversal) in experiment [4] (H69AR cells + 2 uM doxorubicin) was 12% (inactive). Moreover, the inhibition in experiment [5] was -2.08% (inactive); in experiment [6], -1.97% (inactive).

For `CCc1ccc2[nH]c(=O)c(C(c3nnnn3CC3CCCO3)N3CCN4CCCC4C3)cc2c1` (centres undefined), the viability in experiment [1] is 100% (inactive); in experiment [2], 109% (inactive); in experiment [3], 105% (inactive); in experiment [4] (setting [7]), 91.1%; in experiment [4] (setting [8]) it was 105%. In addition, in experiment [4] (H69AR cells + 2 uM doxorubicin), the differential viability (reversal) is 14.1% (inactive). The inhibition in experiment [5] is -3.2% (inactive); in experiment [6], -2.55% (inactive).

Turning to `O=C1NC(c2cccnc2)C(C(=O)c2cccs2)C(O)(C(F)(F)F)N1` (centres undefined), the viability in experiment [1] is 116% (inactive); in experiment [2], 113% (inactive); in experiment [3], 103% (inactive); in experiment [4] (setting [7]) it was 97.7%; in experiment [4] (setting [8]) it was 103%. Further, the differential viability (reversal) in experiment [4] (H69AR cells + 2 uM doxorubicin) is 4.9% (inactive). For the same compound, the inhibition in experiment [5] is -0.27% (inactive); in experiment [6], -0.18% (inactive).

For the compound `CCc1c(C)nc2ncnn2c1NCCc1ccc(OC)c(OC)c1`, the viability in experiment [1] is 64% (inactive); in experiment [2], 103% (inactive); in experiment [3], 80.6% (inactive); in experiment [4] (setting [7]), 81.1%; in experiment [4] (setting [8]) it was 80.6%. Besides, the differential viability (reversal) in experiment [4] (H69AR cells + 2 uM doxorubicin) is -0.53% (inactive). The inhibition in experiment [5] was -7.03% (inactive); in experiment [6], -0.18% (inactive).

Take `Cc1cccc(-n2c(SCc3cc(=O)n4ccsc4n3)nc3ccccc32)c1`: the viability is 93% (inactive) in experiment [1]; 66.1% (inactive) in experiment [2]; 78.5% (inactive) in experiment [3]; 88.1% in experiment [4] (setting [7]); 78.5% in experiment [4] (setting [8]). Further, in experiment [4] (H69AR cells + 2 uM doxorubicin), the differential viability (reversal) was -9.64% (inactive). In addition, the inhibition in experiment [5] was 3.01% (inactive); in experiment [6] it was 40% (active).

Take `Cc1sc2ncnc(Oc3ccc(-n4ccnc4)cc3)c2c1C`: the viability in experiment [1] was 88% (inactive); in experiment [2] it was 102% (inactive); in experiment [3], 87.2% (inactive); in experiment [4] (setting [7]) it was 102%; in experiment [4] (setting [8]) it was 87.2%. For the same compound, the differential viability (reversal) in experiment [4] (H69AR cells + 2 uM doxorubicin) is -15.1% (inactive). For the same compound, the values for the inhibition in experiment [5] and in experiment [6] were -8.77% (inactive) and 3.27% (inactive), respectively.

`Cc1ccc(-c2ccc(SCC(=O)Nc3nonc3C)nn2)cc1`: the viability in experiment [1] was 94% (inactive); in experiment [2], 81.8% (inactive); in experiment [3] it was 88.8% (inactive); in experiment [4] (setting [7]), 93.5%; in experiment [4] (setting [8]), 88.8%. The differential viability (reversal) in experiment [4] (H69AR cells + 2 uM doxorubicin) is -4.68% (inactive). The inhibition in experiment [5] was -7.57% (inactive); in experiment [6], -0.55% (inactive).

The viability is a read-out of living cells in per cent, often relative to untreated cells. Broadly, the inhibition is the drop in the measured response relative to a control, in per cent.
